Experimental findings from ChEMBL document CHEMBL5715946 (Chem Biol, 2010) are described below.

Calls of active or inactive are those of the source. The calls are words filed in the database; no cut-off is given here.

In general, inhibition refers to the relative decrease from the control value, in per cent. By Kd is commonly meant the concentration at which binding is half-saturated.

Experiment [1] deals with Cardiac muscle cell. The experiment is described as follows: Cytoprotective activity against serum deprivation-induced neonatal Wistar rat cardiomyocyte death assessed as increase in cell viability measured after 4 days by WST-8 assay. The experiment is classed as functional. The method, boiled down:
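Primary neonatal rat cardiomyocytes were isolated by proteinase digestion, with preplating to remove adherent non-myocytes. Death was induced by serum deprivation at low density (3×10^5 cells/ml) for 4 days with compound present. Viability was read by WST-8. MEC1.5 is the concentration giving a 50% rise in viability. n = 3.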

Experiment [2] deals with Cardiac muscle cell. The experiment is described as follows: Cytoprotective activity against DOX-induced neonatal Wistar rat cardiomyocyte death assessed as increase in cell viability at 4.6 to 370 nM preincubated for 3 hrs followed by DOX addition and measured after 18 hrs by WST-8 assay. To be noted: dose 4.6-370 nM, time 21.0 hrs. The format is functional, cell-based. An outline of the steps:
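Neonatal rat cardiomyocytes, isolated by proteinase digestion and preplating, pretreated with samples for 3 hr in serum-free medium, then exposed to 200 nM doxorubicin for 18 hr. Viability by WST-8. Mean ± SD, n = 6.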
Background: Tetrazolium dyes change colour on reduction, which living cells bring about.

Experiment [3] can be described thus: Upregulation of multidrug resistance protein gene expression in serum-deprived neonatal Wistar rat cardiomyocyte at 0.37 uM incubated for 21 hrs by microarray analysis relative to control. The experiment is classed as functional, Cardiac muscle cell. The method, boiled down: (§1)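 Primary neonatal rat cardiomyocytes, isolated by proteinase digestion with preplating to deplete nonmyocytes, cultured in serum-free medium with or without 0.37 μM compound for 21 hr. Total RNA was recovered and global expression profiled on an Affymetrix GeneChip rat genome U34A array (about 7000 known genes). Change is relative to untreated cells.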

The nature of experiment [4]: Upregulation of glutathione S-transferase Yc1 subunit gene expression in serum-deprived neonatal Wistar rat cardiomyocyte at 0.37 uM incubated for 21 hrs by microarray analysis relative to control. The experiment is classed as functional, Cardiac muscle cell. The method, boiled down: as §1
Experiment [5] can be described thus: Upregulation of 3-methylcholanthrene-inducible UDP-glucuronosyltransferase gene expression in serum-deprived neonatal Wistar rat cardiomyocyte at 0.37 uM incubated for 21 hrs by microarray analysis relative to control. The experiment is classed as functional, Cardiac muscle cell. The method, boiled down: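 Primary neonatal rat cardiomyocytes cultured with or without 0.37 μM compound in serum-free medium for 21 hr. Total RNA profiled on the rat genome U34A GeneChip array (about 7000 known genes).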

The subject of experiment [6] is Antioxidant response element. Put plainly: Induction of ARE activity in serum-deprived neonatal Wistar rat cardiomyocytes assessed as increase in GST Ya expression up to 400 nM measured after 24 hrs by Western blot analysis. The experiment is classed as cell-based. To be noted: Cardiomyocyte. The method, boiled down: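 Neonatal rat cardiomyocytes exposed to samples or vehicle in M-199 with 1% penicillin-streptomycin, no serum, for 24 hr. GST Ya and HO-1 mRNA measured by real-time qPCR (mean ± SD, n = 3); protein by western blot with β-actin as control.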
For orientation: Immunoblotting shows a protein as a band on a membrane.

The target of experiment [7] is Macrophage migration inhibitory factor (Rattus norvegicus) (UniProt P30904). Put plainly: Inhibition of recombinant rat MIF expressed in Escherichia coli BL21 (DE3) assessed as reduction in tautomerase activity at 30 uM using L-dopachrome carboxy-methyl ester as substrate by spectrophotometry relative to control. The method, boiled down:
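Purified recombinant rat MIF tautomerase assayed with purified L-dopachrome carboxy-methyl ester as substrate in pH 6.0 buffer; rate taken over the initial 30 s. Mean ± SD, n = 4.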

Experiment [8] addresses T1, Macrophage migration inhibitory factor (Homo sapiens, UniProt P14174).
T1 sequence (P14174 whole entry): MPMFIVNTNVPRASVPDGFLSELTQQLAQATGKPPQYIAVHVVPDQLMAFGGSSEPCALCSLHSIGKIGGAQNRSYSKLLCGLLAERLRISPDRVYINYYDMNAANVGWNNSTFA
The experiment is described as follows: Binding affinity to recombinant human C-terminal His-tagged MIF expressed in Escherichia coli BL21 (DE3) at 400 nM incubated for 6 hrs using labelled compound by scintillation proximity assay. The method, boiled down: (§2)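 Scintillation proximity assay: 6His-tagged protein (hMIF, rat GST Ya or rat VILIP3) captured on copper His-tag SPA beads with [3H]-BTZO-1; emitted light counted on a microplate scintillation counter. Mean of n = 2.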
A general note: In a scintillation proximity assay essentially only radioactivity close to the scintillant gives light.

The target of experiment [9] is T2, Glutathione S-transferase alpha-1 (Rattus norvegicus) (UniProt P00502).
T2 sequence (whole entry): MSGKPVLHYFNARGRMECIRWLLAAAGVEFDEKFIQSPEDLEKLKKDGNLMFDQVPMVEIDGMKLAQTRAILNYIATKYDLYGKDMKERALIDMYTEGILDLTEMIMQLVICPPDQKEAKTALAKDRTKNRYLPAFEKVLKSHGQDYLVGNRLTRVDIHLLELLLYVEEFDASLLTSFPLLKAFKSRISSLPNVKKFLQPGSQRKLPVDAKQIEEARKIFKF
The experiment is described as follows: Binding affinity to rat N-terminal 6His-tagged truncated GST Ya expressed in Escherichia coli BL21 (DE3) at 400 nM incubated for 6 hrs using labelled compound by scintillation proximity assay. An outline of the steps: as §2

Experiment [10] deals with T1, Macrophage migration inhibitory factor. The experiment is described as follows: Binding affinity to BTZO-12 sensor chip immobilized human MIF expressed in Escherichia coli BL21 (DE3) by SPR analysis. The method, boiled down: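 Sensor chip carrying immobilized BTZO-12; MIF (wild type or point mutants) passed over it and specific binding monitored by surface plasmon resonance.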

Experiment [11] relates to Antioxidant response element. The experiment is described as follows: Induction of rat ARE activity expressed in MIF-stimulated rat H9c2 cells assessed as increase in ARE luciferase activity at 1 uM measured after 24 hrs by steady-glo luciferase Assay. The experiment is classed as cell-based. An outline of the steps: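 H9c2 cells transiently transfected with pGL3-ARE-Luc (rat GST Ya ARE) or mutant-ARE control plasmid, then treated with rMIF with or without 1 μM compound for 24 hr. Luciferase by Steady-Glo; mean ± SD, n = 4.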

The target of experiment [12] is Macrophage migration inhibitory factor (Rattus norvegicus) (UniProt P30904). The experiment is described as follows: Induction of MIF-stimulated ARE activity in rat H9c2 cells assessed as increase in HO-1 expression at 3 uM incubated for 6 hrs by RT-qPCR analysis. The experiment is classed as cell-based.
Macrophage migration inhibitory factor (Rattus norvegicus), sequence (P30904 2-115 limits assumed): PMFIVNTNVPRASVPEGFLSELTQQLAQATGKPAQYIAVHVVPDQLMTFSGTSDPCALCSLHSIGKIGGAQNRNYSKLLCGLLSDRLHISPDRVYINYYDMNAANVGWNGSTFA
Experiment [13] in a line: Reduction in MIF mRNA expression in rat H9c2 cells transfected with MIF siRNA at 3 uM measured after 24 hrs RT-qPCR analysis relative to control. The experiment is classed as functional. Set-up: scale not given: the % may be the effect or the level left. The method, boiled down: (§3)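 H9c2 cells transfected with 100 nM rat MIF siRNA or negative-control siRNA using Oligofectamine in Opti-MEM, then treated with 3 μM compound for 24 hr. MIF mRNA by real-time qPCR; MIF protein in cell lysate and medium by ELISA. Mean ± SD, n = 3.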

Experiment [14] can be described thus: Reduction in MIF expression in MIF siRNA transfected rat H9c2 cell lysates at 3 uM measured after 24 hrs ELISA relative to control. The experiment is classed as functional. Also on record: scale not given: the % may be the effect or the level left. The method, boiled down: as §3
The subject of experiment [15] is Antioxidant response element. The experiment is described as follows: Induction of ARE-mediated GST Ya mRNA expression in MIF siRNA transfected rat H9c2 cells at 3 uM measured after 24 hrs by RT-qPCR analysis. The format is cell-based. An outline of the steps: (§4)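 H9c2 cells transfected with MIF siRNA or control siRNA (100 nM, Oligofectamine), then treated with 3 μM compound with or without 0.8 μM rMIF for 24 hr. GST Ya and HO-1 mRNA by real-time qPCR; mean ± SD, n = 3. MIF effect on drug efficacy tested by Aspin-Welch test.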

Experiment [16] concerns Antioxidant response element. The experiment is described as follows: Induction of ARE-mediated GST Ya mRNA expression in MIF siRNA transfected rat H9c2 cells at 3 uM measured after 24 hrs in presence of rat MIF by RT-qPCR analysis. The experiment is classed as cell-based. The method, boiled down:
as §4

The test system of experiment [17] is Antioxidant response element. Put plainly: Induction of ARE-mediated HO-1 mRNA expression in MIF siRNA transfected rat H9c2 cells at 3 uM measured after 24 hrs by RT-qPCR analysis. The format is cell-based. The method, boiled down: as §4

`O=c1nc(-c2ccccn2)sc2ccccc12` [BTZO-1]: the MEC1.5 in experiment [1] (time 4 day) is reported as 16 nM. Besides, the values for the Activity result in [1] (time 4.0 day), in experiment [13] and in [14] were “Dose-Dependent Effect”, ~80% and ~50%, respectively. The outcome in [2], in experiment [6], in experiment [11], in experiment [12] and in experiment [16] was Active. For the same compound, the “fold change (FC)” value in [3] came to 2.7; in experiment [4], 2.1; in [5] it was 2.1. Also, the inhibition in [7] came to 13%. Moreover, the Kd in experiment [8] came out at 68.6 nM; in experiment [10], 88 nM. Further, the result in experiment [9], in [15] and in experiment [17] was inactive.
